# Compounds with a hit are over-represented: about 6.1% of the library has one in this group of screens.
# Yeast life ext = extends the lifespan of yeast; inhibition of the nicotinamide effect, % at 10 µM; 0.68% of 130,000 active; S. cerevisiae growth with nicotinamide, OD615; deaD strain in restrictive glucose medium;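 active = inhibition above a set limit, placed 3 SD over the median of all compounds, cut at about 26% in these data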;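 also: 0% = nicotinamide-treated wells and 100% = cells grown without nicotinamide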
#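 System: DeaD-strain S. cerevisiae / Buffer or medium: CSMM-D, restrictive glucose (dextrose) synthetic minimal medium / Probe or stimulus: nicotinamide, 1.5 mM, co-present with compound / Compound: one concentration, 10 µM, DMSO 0.25% / Incubation: 48 h compound exposure at 30 °C, humidified / Technique: optical density (absorbance) at 615 nm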
# BB579 growth dn = reduces growth of yeast BB579 in restrictive medium; S. cerevisiae BB579 growth, OD615, 48 h; inhibition, % at 10 µM; 0.51% of 140,000 active;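 active = inhibition above a set limit, 3 SD over the mean compound inhibition, cut at about 44% in these data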
#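 Assay system – yeast BB579 (DeaD) · Dosing – single compound dose of 10 µM, 0.25% DMSO final · Detection – OD615 turbidity measurement · Buffer or medium – CSMM-D restrictive synthetic medium containing dextrose (glucose) · Benchmarks – positive control amphotericin B 10 µg/mL · Incubation – 48 h exposure, 30 °C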
# Measles CPE = protection of cells from measles virus; 1.5% of 140,000 active; AID 841; protection (pct of control), % at 4 µM; Measles virus-infected cells, CPE protection, absorbance; in the data active = protection mostly above about 24%, no sharp cut-off; inactive = mostly below about 26%
# RAM inhibit = blocks the yeast RAM network; S. cerevisiae dse1pr::URA3 reporter, 5-FOA growth OD615, 2 d; analog-sensitive cbk1-as2 kinase mutant strain; inhibition, % at 50 µM; 1.8% of 190,000 active; AID 868;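 active = inhibition above a set limit, 3 SD over mean compound inhibition, cut at about 8.4% in these data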;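 also: 0% = DMSO-only wells with no growth and 100% = 10 µM 1-NA-PP1 full growth; inhibition rescues growth on 5-FOA so higher OD means more RAM inhibition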
# WT yeast gro inh = growth inhibition of WT yeast, mitochondrial fusion screen | mitochondrial fusion phenotypic screen, WT strain | inhibition, % at 10 µM | 2.1% of 190,000 active | AID 1362; in the data active = inhibition above about 58%; tested in S. cerevisiae
# hDAT+cocaine = modulates human dopamine transporter uptake under cocaine; Q01959; LLC-PK1 hDAT cells, [14C]-dopamine uptake with cocaine IC80; actives deviate in either direction; B-score at 10 µM; 1.3% of 110,000 active;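 active = Z score or B-score, a plate-position-corrected score, falls beyond the plate's 99.7% confidence bounds, in either direction; inactive = both scores lie inside the 99.7% bounds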;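 also: scored against the spread of the other compound wells on the same plate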
# Active calls of the source: *; . = no result shown.
SMILES,Yeast life ext,BB579 growth dn,Measles CPE,RAM inhibit,WT yeast gro inh,hDAT+cocaine
COc1ccccc1NC1=C(N2CCCCC2)C(=O)c2ccccc2C1=O,2.2,5.1,3.4,1.8,51.9,.
Cc1ccc(N=Cc2cccc(O)c2O)c(C)c1,-21.1,96.9*,41.8,2.2,.,0.845
O=C(c1ccc(N2CCN(S(=O)(=O)c3ccccc3)CC2)c([N+](=O)[O-])c1)N1CCOCC1,-3.0,8.6,2.7,-0.5,-6.2,.
C/C(=N\NC(=S)NCc1ccccc1)c1ccc2c(c1)OCCO2,.,.,.,0.8,56.9,.
CCOC(=O)c1c(NC(=O)C2C3CCC(O3)C2C(=O)O)sc(C)c1-c1ccc(F)cc1 (stereo not given),-9.5,-40.4,3.2,4.8,10.1,-0.754
O=C(O)C(=O)/C(=C\c1ccccc1)c1ccc2ccccc2n1,-2.9,-21.8,12.6,3.0,-18.7,-1.39
O=C(Nc1ccccc1)C1=C[C@@H](C2CCCCC2)C[C@@H](OCCCCO)O1,.,.,.,4.7,-11.8,-0.335
O=C(Nc1nnc(C2=COCCO2)o1)c1ccc(Cl)cc1,-4.8,-14.6,8.3,-1.5,60.2*,.
COc1ccc(N2C(=O)c3ccccc3NC2c2ccc(OC)c(CSc3ccccn3)c2)cc1 (stereo not given),-19.5,-18.5,17.1,2.7,18.2,0.0487
Nc1cccc2cnccc12,-5.5,26.1,17.4,-0.5,3.5,0.301
CNC(=O)c1c(C)noc1C,.,.,.,-0.1,-10.1,.
Cc1[nH]c2ccccc2c1C(=O)COC(=O)c1c(-c2ccccc2Cl)noc1C,4.2,-48.8,11.9,4.5,86.5*,.
N=c1c2c(n(Cc3ccc(Br)cc3)c3c1CCC3)CCCC2,4.0,6.1,4.7,1.4,58.1*,.
O=C1NC(=S)SC1=C1CCCC1,12.1,-33.1,13.1,-1.5,11.2,-0.148
COc1cc2c(cc1NC(=O)COC(=O)CNS(=O)(=O)c1ccc(C)cc1)oc1ccccc12,-6.7,-2.3,8.8,1.9,19.6,.
Cc1cccc(N(C(=O)CNC(=O)c2ccco2)C(C(=O)NCC2CCCO2)c2ccccc2)c1 (stereo not given),.,.,.,0.1,-6.2,.
CCCN(CCC)S(=O)(=O)c1ccc(C(=O)Nc2nc(-c3ccccc3)c(C(=O)OCC)s2)cc1,-3.9,-23.4,50.2*,3.5,-10.4,.
CCOC(=O)c1sc(NC(=O)CSc2nc3ccccc3s2)c(C(=O)OCC)c1C,-2.1,11.5,40.1*,-0.4,-6.0,.
CCN(CC)c1ncnc2scc(C3COc4ccccc4O3)c12 (stereo not given),.,-21.2,22.2,2.5,84.7*,1.61
O=C(Nc1nncs1)c1ccc(S(=O)(=O)c2ccccc2)cc1,5.8,-46.3,6.0,3.1,12.3,-8.73*
Nc1c(C(=O)NCc2ccc3c(c2)OCO3)nnn1-c1ccc(OC(F)(F)F)cc1,4.4,-40.6,53.9*,4.5,12.6,-0.926
Cc1ccc(C)c(Cn2c(C)nc3c(sc(=S)n3-c3ccccc3)c2=O)c1,.,.,.,3.6,-0.9,.
O=C(Nc1ccc2c(c1)CCC2)c1ccc(Br)o1,-18.0,-48.8,23.1,-0.5,27.3,2.23*
CC1(C)CC(=O)C(C=NCC2CCN(C(=O)Cc3ccccc3)CC2)=C(O)C1,.,.,.,-0.8,-4.2,.
COc1ccc(-c2nc3ccccc3s2)cc1O,-25.4,-46.3,9.5,1.1,58.5*,0.912
SMILES,Yeast life ext,BB579 growth dn,Measles CPE,RAM inhibit,WT yeast gro inh,hDAT+cocaine
COc1ccc(C)cc1NC(=O)NNC(=O)C1CCC(C(C)(C)C)CC1 (stereo not given),.,.,.,2.1,42.1,.
Cc1cccc(C)c1OCCOC(=O)c1n[nH]c2ccccc12,.,.,.,6.7,67.4*,.
CS(=O)(=O)N(CCc1ccccc1)CC(=O)N1CCc2ccccc2C1,-3.2,-48.0,9.4,2.2,36.9,0.177
O=C(CSc1nnc2scc(-c3ccccc3)n12)Nc1ccc2c(c1)OCCO2,-16.5,-46.8,6.4,1.8,73.0*,0.441
Cc1ccccc1OCCn1nc(C(=O)O)c2ccccc2c1=O,-12.9,-6.2,9.9,0.7,1.4,0.571
Cc1cc(C(=O)NCC(c2ccco2)N(C)C)no1 (stereo not given),-12.4,-0.9,66.3*,2.4,2.4,-0.521
Cc1[nH]c2ccccc2c1/C=N/NC(=O)C1CC1(c1ccccc1)c1ccccc1 (stereo not given),-1.9,-25.5,6.9,3.4,83.7*,.
O=C1CC(c2ccc(Cl)c(Cl)c2)CC(O)=C1C=NCCN1CCNCC1 (stereo not given),-7.2,-47.0,4.6,2.1,0.2,1.53
